Shown are actives, neighbours in structure and some others; about 1.6% of the full set was active somewhere.
Rin1-Abl PPI inh: human Rin1-Abl interaction inhibition; inhibition, % at 7.35 µM; TR-FRET Rin1/Abl binding, biochemical; P00519+Q13671; actives 0.4% (n = 360,000); in the data active = inhibition above about 5%, passing the limit was not always enough
SKN-1 block: inhibitors of C. elegans SKN-1; C. elegans VP596 Pgst-4::GFP/RFP ratio, acrylamide-induced, 24 h; inhibition, % at 21.8 µM; actives 0.49% (n = 360,000); AID 624304;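 active = interference check ratio from 0.5 to 1.5 plus GFP to RFP signal ratio inhibition reaching or exceeding a fixed threshold, cut at about 30% in these data, passing the limit was not always enough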
Tb MetRS inh: Trypanosoma brucei MetRS inhibition; inhibition, % at 11.9 µM; actives 0.4% (n = 360,000); purified T. brucei MetRS, ATP depletion, Kinase-Glo luminescence;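 active = inhibition above a per-plate cutoff of the control wells' mean inhibition plus 3 SD, cut at about 5.5% in these data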;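 note: 0% = DMSO wells median and 100% = median of wells with control inhibitor compound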
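Assay system: T. brucei methionyl-tRNA synthetase, purified | Medium: HEPES buffer with MgCl2, KCl, DTT, spermine, BSA, pyrophosphatase | Compound: 11.9 µM single point | Incubation: 15 min enzyme-compound preincubation, 2 h reaction, 10 min detection, 25 °C | Measured by: Kinase-Glo luciferase luminescence reporting remaining unconsumed ATP | Measure: % inhibition normalized to control-well medians | Replication: Singlicate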
Arr AP2 block: inhibitors of human beta-arrestin and AP2 interaction; actives 0.31% (n = 340,000); inhibition, % at 10 µM; FITC-arrestin peptide / GST-AP2 beads, flow cytometry; AP2 beta2 appendage carries R879A mutation;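 active = inhibition above a set limit, near 3 SD of compounds lacking own fluorescence, cut at about 54% in these data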;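 note: plate controls were DMSO wells for no effect and 5 µM unlabelled arrestin peptide for full effect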
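System: GST-AP2 R879A glutathione beads. Medium: PBS with 0.05% Tween 20 and 0.1% BSA. Also added: FITC-arrestin peptide, 50 nM. Incubation: 12 min plus 1 h, RT. Measured by: high-throughput flow cytometry of beads, ex 488, em 535 nm. Evaluation: percent drop in bead-associated FITC signal.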
MT1-MMP act inh: blocks activation of human MT1-MMP | P50281 | HT1080 RFP-PRO-GFP cells, GFP/RFP ratio fluorescence, overnight; percent of plate control window, DMSO zero | GFP/RFP ratio change, % at 20 µM | actives 0.061% (n = 360,000);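 active = GFP/RFP ratio change of at least 30% with cell ATP level not reduced by more than half and red fluorescence within 50% of control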
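Assay system: HT1080 RFP-PRO-GFP cells | Dosing: 20 µM single dose, 1% DMSO | Incubation: Cells overnight before dosing, compound overnight, 37 °C, 5% CO2 | Evaluation: GFP/RFP fluorescence ratio | Control set: DMSO-only wells and HT1080 RFP-L50D-GFP cell wells as references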
Rin1 Abl conf: confirmation of inhibitors of human Rin1-Abl interaction | shares compounds with Rin1-Abl PPI inh | TR-FRET Rin1-Abl binding, purified proteins | inhibition, % at 7.35 µM | actives 49% (n = 1,300) | AID 602124
GFP quencher: quenches GFP fluorescence, counter-screen for Rin1-Abl inhibitors; inhibitors/quenchers counterscreen; shares compounds with Rin1-Abl PPI inh; inhibition, % at 6.75 µM; actives 8.5% (n = 1,300);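 note: ABL1-eGFP fusion protein alone without its partner RIN1-SBP; 0% = protein with vehicle and 100% = wells lacking protein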
GFP quench DR: counter-screen for Rin1-Abl inhibitors: GFP quenchers, dose response | shares compounds with Rin1-Abl PPI inh | 230 tested, under 10 active | IC50, µM | AID 602182 | GFP fluorescence interference/quenching counterscreen; call rule not given here;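 note: ABL1-eGFP fusion protein alone without its RIN1 binding partner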
The depositor's hits bear a star. Cut-off read from the data, not from the text of the source, unless noted: active = inhibition above about 6.5%; inactive = the rest.

How did CCOC(=O)CCCCCC(=O)Nc1ccc2c(c1)C(=O)N([C@H](C)CO)C[C@H](C)[C@@H](CN(C)C(=O)Nc1ccccc1)OCCCC[C@@H](C)O2 do in these assays?
Rin1-Abl PPI inh: 16*; SKN-1 block: 11; Tb MetRS inh: -2; MT1-MMP act inh: 2; Rin1 Abl conf: 22*; GFP quencher: -1; GFP quench DR: >68

What do the screens show for `CCOc1ccc(C(C(=O)NCC2CCCO2)N(C(=O)c2snc(C(N)=O)c2N)c2ccc3c(c2)OCCO3)cc1` (stereo not given)?
Rin1-Abl PPI inh: 16*; SKN-1 block: 9; Tb MetRS inh: 0; Arr AP2 block: -7; MT1-MMP act inh: -3; Rin1 Abl conf: 23*; GFP quencher: 0

What do the screens show for `CCOC(=O)c1ccc(NC(=O)CSc2nncn2-c2cccnc2)cc1`?
Rin1-Abl PPI inh: 7.8*; SKN-1 block: -10; Tb MetRS inh: 0; Arr AP2 block: 16; MT1-MMP act inh: -4; Rin1 Abl conf: 2; GFP quencher: -1

What do the screens show for `O=C(O)CC(CCc1ccccc1)OC1OC(CO)C(O)C(O)C1O` (stereo not given)?
Rin1-Abl PPI inh: 30*; SKN-1 block: -1; Tb MetRS inh: 0; Arr AP2 block: 19; MT1-MMP act inh: 3; Rin1 Abl conf: 26*; GFP quencher: 3; GFP quench DR: >68

How did CC(=O)OCCNc1cc(N2CCN(C)CC2)c2noc3c2c1C(=O)c1ccccc1-3 do in these assays?
Rin1-Abl PPI inh: -27; SKN-1 block: 22; Tb MetRS inh: 0; Arr AP2 block: 19; MT1-MMP act inh: 9

How did CC(C)=CCn1c2ccc(NC(=S)NC3CC3)cc2c(=O)n1C do in these assays?
Rin1-Abl PPI inh: 0; SKN-1 block: 12; Tb MetRS inh: 0; MT1-MMP act inh: 0

What do the screens show for `CCc1nc2ccc(C(=O)NCCCn3ccnc3)cn2c1N(C)Cc1ccc(Cl)cc1`?
Rin1-Abl PPI inh: 0; SKN-1 block: -8; Tb MetRS inh: 0; MT1-MMP act inh: 1

What do the screens show for `CCOC(=O)CSc1nc2cc(C(=O)N3CCC(C(N)=O)CC3)ccc2c(=O)n1-c1ccccc1`?
Rin1-Abl PPI inh: 9.0*; SKN-1 block: 7; Tb MetRS inh: -1; Arr AP2 block: 37; MT1-MMP act inh: 1; Rin1 Abl conf: 1; GFP quencher: -1

How did CCCCOC(=O)c1ccc(NC(=O)CN2C(=O)NC3(CCCCCC3)C2=O)cc1 do in these assays?
Rin1-Abl PPI inh: 12*; SKN-1 block: 14; Tb MetRS inh: 0; Arr AP2 block: -1; MT1-MMP act inh: -1; Rin1 Abl conf: 10*; GFP quencher: 1

How did COc1cc(NC(=O)c2ccccc2)c(OC)cc1Cl do in these assays?
Rin1-Abl PPI inh: -3; SKN-1 block: 12; Tb MetRS inh: -1; Arr AP2 block: 6; MT1-MMP act inh: -3

What do the screens show for `c1ccc(C[C@H]2COc3c4ccccc4nn32)cc1`?
SKN-1 block: 6; Tb MetRS inh: 0; MT1-MMP act inh: 6

How did O=C(O)C1(C(=O)O)CCC2(CCCCC2)CC1 do in these assays?
Rin1-Abl PPI inh: 6; SKN-1 block: 3; Tb MetRS inh: 0; MT1-MMP act inh: 2

Results for CCCc1cc(=O)[nH]c(SCC(=O)NC2CCCCCCC2)n1 ?
Rin1-Abl PPI inh: 9.1*; SKN-1 block: -11; Tb MetRS inh: 0; Arr AP2 block: 19; MT1-MMP act inh: 6; Rin1 Abl conf: 1; GFP quencher: -1

What do the screens show for `CCOC(CCn1ccc(O)c(Cc2ccc(Cl)cc2)c1=O)OCC`?
Rin1-Abl PPI inh: 2; SKN-1 block: 5; Tb MetRS inh: 0; Arr AP2 block: -4; MT1-MMP act inh: -4
